Results gathered from unrelated publications.
Lines come from different studies, so protocols differ.
Target: NUAK family SNF1-like kinase 1 (NUAK1, Homo sapiens, UniProt O60285)
One construct used (O60285 1-661): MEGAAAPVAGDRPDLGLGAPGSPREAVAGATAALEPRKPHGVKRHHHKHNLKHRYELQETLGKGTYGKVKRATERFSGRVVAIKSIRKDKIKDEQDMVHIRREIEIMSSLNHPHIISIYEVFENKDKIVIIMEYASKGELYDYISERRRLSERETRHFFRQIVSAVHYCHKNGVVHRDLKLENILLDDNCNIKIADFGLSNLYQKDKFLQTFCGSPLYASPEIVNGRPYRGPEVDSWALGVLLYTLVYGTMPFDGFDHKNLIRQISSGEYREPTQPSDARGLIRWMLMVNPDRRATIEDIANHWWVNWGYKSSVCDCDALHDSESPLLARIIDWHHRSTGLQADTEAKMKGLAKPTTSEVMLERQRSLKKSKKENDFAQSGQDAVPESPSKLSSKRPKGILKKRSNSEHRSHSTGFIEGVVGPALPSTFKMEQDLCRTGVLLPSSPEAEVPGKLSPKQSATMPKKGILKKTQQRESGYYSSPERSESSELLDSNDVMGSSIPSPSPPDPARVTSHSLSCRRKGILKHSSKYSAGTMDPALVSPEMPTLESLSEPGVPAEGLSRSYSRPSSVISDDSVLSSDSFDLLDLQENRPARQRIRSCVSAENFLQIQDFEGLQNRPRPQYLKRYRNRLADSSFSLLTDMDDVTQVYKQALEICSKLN

SMILES	effect on	action	technique	tested at	quantity	result
Cn1cc(-c2cc(F)cc(N3CCn4c(cc5c4CCCC5)C3=O)c2CO)cc(Nc2ccc(N3CCN(C4COC4)CC3)cn2)c1=O	enzyme activity	inhibitor		0.1 µM	inhibition	17%
N#CC1(c2ccccn2)CCN(Cc2cc(C(=O)O)c(=O)n3ccccc23)CC1	cell-free assay		competition with immobilised ligand	1 µM	remaining binding	98%
Cc1nn(C)cc1-c1nc2c(N3CCN(Cc4ccc(Cl)cc4)CC3)c(Cl)cnc2[nH]1	binding		competition with immobilised ligand	1 µM	remaining binding	9.6%
CC(C)(C)c1cc(C=C(C#N)C#N)cc(Br)c1O	enzyme activity	inhibitor		0.5 µM	remaining activity	95.4%
Cn1cc(-c2cccc(N3CCc4c(sc5c4CC(C)(C)C5)C3=O)c2CO)cc(Nc2ccncn2)c1=O	enzyme activity	inhibitor		1 µM	inhibition	14%
C#Cc1n[nH]c2c(-c3cn([C@@H](C)c4ccccc4)c(=O)[nH]c3=O)cc(F)cc12	enzyme activity	inhibitor		0.1 µM	inhibition	0.4%
Nc1ncc(-c2nc(N3CCOCC3)nc(N3CCOCC3)n2)c(C(F)F)n1	binding		competition with immobilised ligand	10 µM	remaining binding	94%
O=c1[nH]c2ccccc2n1C1CCN(Cc2ccc(-c3[nH]c4cc5ncnc5cc4nc3-c3ccccc3)cc2)CC1	cell-free assay			0.5 µM	remaining signal	103%
Cn1cncc1[C@](O)(COc1ccc(C#N)cc1-c1ccc(OC(F)(F)F)cc1)c1ccc(C#N)cc1	cell-free assay		competition with immobilised ligand	1 µM	remaining binding	81%
C#Cc1n[nH]c2c(-c3cn([C@@H](C)c4ccccn4)c(=O)[nH]c3=O)cc(F)cc12	enzyme activity	inhibitor		0.1 µM	inhibition	3.3%
COc1ncccc1-c1cnn2ccc(N3CCN(C(=O)OC(C)C)CC3)nc12	binding		competition with immobilised ligand	1 µM	remaining binding	65%
